Activity calls are given as the source filed them. The calls are words filed in the database; no cut-off is given here.
How the values were obtained:
Liver = assay: Drug metabolism in Sprague-Dawley rat liver microsomes assessed as 4-tert-butyl-N-(2-chloro-4-(methylsulfonamido)benzyl)-3-hydroxybenzamide formation at 10 uM preincubated with NADPH regenerating system for 5 mins followed by addition of liver microsomes by LC-MS/MS method; type: ADME, microsome
[1] = target: Vitamin D3 receptor (Homo sapiens) (UniProt P11473); assay: Transactivation of human GAL4-fused VDR ligand binding domain expressed in […] cells at 10 uM after 12 to 14 hrs by dual-glo luciferase reporter gene assay; type: cell-based
Procedure, shortened: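 HEK293T cells in DMEM/10% FCS, Opti-MEM before Lipofectamine LTX transfection with pFR-Luc reporter, pRL-SV40 and pFA-CMV GAL4–LBD plasmid. 5 h later compound in 0.1% DMSO, Opti-MEM, overnight (12−14 h). Dual luciferase; firefly/renilla ×1000 = RLU, fold over DMSO control; triplicates, ≥3 independent repeats.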

[2] = target: G-protein coupled bile acid receptor 1 (Homo sapiens) (UniProt Q8TDU6); assay: Agonist activity at TGR5 (unknown origin) at 10 uM
G-protein coupled bile acid receptor 1 (Homo sapiens), sequence (Q8TDU6 whole entry): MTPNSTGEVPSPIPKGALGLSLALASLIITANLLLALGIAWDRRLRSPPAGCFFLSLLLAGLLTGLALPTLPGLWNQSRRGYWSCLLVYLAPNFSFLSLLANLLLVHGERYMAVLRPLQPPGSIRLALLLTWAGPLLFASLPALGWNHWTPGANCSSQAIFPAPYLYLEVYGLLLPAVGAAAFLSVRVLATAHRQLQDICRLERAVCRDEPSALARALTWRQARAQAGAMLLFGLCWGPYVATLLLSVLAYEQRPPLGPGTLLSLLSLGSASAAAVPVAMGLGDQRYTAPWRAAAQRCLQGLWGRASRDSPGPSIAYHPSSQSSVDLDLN

Vitamin D3 receptor (Homo sapiens), sequence (P11473 whole entry, the tested form may be a part): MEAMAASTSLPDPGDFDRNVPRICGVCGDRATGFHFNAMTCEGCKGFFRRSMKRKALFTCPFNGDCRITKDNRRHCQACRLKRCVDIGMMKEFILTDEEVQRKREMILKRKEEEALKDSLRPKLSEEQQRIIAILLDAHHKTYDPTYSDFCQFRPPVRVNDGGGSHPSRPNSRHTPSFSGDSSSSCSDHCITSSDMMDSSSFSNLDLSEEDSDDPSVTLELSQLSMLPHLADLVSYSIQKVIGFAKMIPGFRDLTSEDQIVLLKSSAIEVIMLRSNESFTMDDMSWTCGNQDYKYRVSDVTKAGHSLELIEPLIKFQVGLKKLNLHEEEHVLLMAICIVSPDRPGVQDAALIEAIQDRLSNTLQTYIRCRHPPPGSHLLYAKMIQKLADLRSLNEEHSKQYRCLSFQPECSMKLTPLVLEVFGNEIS

CC(C)(C)c1ccc(C(=O)NCc2ccc(NS(C)(=O)=O)cc2Cl)cc1
Drug metabolism (Liver): Metabolite_Notdetected | Activity [1]: inactive | Activity [2]: inactive

From ChEMBL document CHEMBL4017509, “A Dual Modulator of Farnesoid X Receptor and Soluble Epoxide Hydrolase To Counter Nonalcoholic Steatohepatitis” (J Med Chem, 2017)
